Source: ChEMBL document CHEMBL1136904, “Histone deacetylase inhibitors with a primary amide zinc binding group display antitumor activity in xenograft model” (Bioorg Med Chem Lett, 2009)
Activity calls are given as the source filed them.

Assays:
Histone deacetylase 1 = Histone deacetylase 1 (Homo sapiens, UniProt Q13547); assay: Inhibition of C-terminal FLAG tagged HDAC1
HeLa = assay: Antiproliferative activity against human HeLa cells after 72 hrs by celltiter-blue cell viability assay; assay type: functional, cell-based
How it was run: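 72 h proliferation assay in HeLa cervical cancer cells, giving IC50; means of two or more experiments.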

Mus musculus [1] = assay: Toxicity against human HCT116 cells xenografted nude mouse assessed as body weight loss at 150 mg/kg, ip administered once daily for 18 days; assay type: organism-based, HCT-116; parameters: dose 150 mg/kg, route intraperitoneal; details: in vivo, 432 h
[2] = Intrinsic clearance in human microsomes in presence of UDPGA; assay type: ADME, Microsome
How it was run: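 Glucuronidation measured in human microsomes in the presence of UDPGA. Intrinsic clearance expressed as µL/min/mg protein.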

[3] = Intrinsic clearance in dog liver microsomes in presence of NADPH; assay type: ADME, Canis lupus familiaris, Microsome
How it was run: (§1)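 Metabolic stability measured in liver microsomes (rat, human, dog) in the presence of NADPH. Intrinsic clearance expressed as µL/min/mg protein.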

[4] = Intrinsic clearance in rat liver microsomes in presence of NADPH; assay type: ADME, Microsome; how it was run: as §1
[5] = Intrinsic clearance in human liver microsomes in presence of NADPH; assay type: ADME, Microsome; how it was run: as §1
[6] = target: T1, Protein deacetylase HDAC6 (Homo sapiens, UniProt Q9UBN7); assay: Inhibition of C-terminal FLAG tagged HDAC6
T1 sequence (Q9UBN7 whole entry): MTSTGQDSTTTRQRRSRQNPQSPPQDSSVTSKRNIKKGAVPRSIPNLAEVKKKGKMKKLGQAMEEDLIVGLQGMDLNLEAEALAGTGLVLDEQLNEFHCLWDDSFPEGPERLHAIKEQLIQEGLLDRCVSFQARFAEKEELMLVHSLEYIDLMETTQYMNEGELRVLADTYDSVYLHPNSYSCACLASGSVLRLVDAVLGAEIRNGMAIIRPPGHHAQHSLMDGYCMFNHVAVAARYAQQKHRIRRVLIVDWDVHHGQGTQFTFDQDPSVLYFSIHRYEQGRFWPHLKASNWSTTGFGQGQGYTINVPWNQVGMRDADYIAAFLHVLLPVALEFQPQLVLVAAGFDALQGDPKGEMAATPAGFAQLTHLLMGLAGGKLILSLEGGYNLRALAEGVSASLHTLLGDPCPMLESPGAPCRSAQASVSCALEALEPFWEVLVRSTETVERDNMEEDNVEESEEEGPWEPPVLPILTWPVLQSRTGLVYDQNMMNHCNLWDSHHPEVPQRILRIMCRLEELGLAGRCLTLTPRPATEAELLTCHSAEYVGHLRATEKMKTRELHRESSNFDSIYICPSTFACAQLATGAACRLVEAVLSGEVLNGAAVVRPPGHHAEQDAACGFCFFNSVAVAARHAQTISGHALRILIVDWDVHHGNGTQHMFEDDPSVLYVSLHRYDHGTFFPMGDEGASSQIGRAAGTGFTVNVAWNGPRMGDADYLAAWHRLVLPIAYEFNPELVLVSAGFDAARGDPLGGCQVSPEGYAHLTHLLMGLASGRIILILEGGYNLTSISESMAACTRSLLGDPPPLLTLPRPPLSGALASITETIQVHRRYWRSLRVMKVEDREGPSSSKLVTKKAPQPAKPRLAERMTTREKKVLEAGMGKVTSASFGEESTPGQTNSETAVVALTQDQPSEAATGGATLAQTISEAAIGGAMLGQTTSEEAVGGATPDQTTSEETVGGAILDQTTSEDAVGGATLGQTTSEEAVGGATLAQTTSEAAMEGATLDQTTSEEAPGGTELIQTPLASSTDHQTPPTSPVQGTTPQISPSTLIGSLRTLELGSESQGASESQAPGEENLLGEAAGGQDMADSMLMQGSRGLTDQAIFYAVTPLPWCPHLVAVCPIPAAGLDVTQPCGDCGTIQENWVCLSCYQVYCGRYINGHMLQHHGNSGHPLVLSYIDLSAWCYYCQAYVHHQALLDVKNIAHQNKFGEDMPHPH

Histone deacetylase 4 = Histone deacetylase 4 (Homo sapiens, UniProt P56524); assay: Inhibition of His-tagged HDAC4 catalytic domain expressed in Escherichia coli
Chain of Histone deacetylase 4 (P56524 whole entry, the tested form may be a part): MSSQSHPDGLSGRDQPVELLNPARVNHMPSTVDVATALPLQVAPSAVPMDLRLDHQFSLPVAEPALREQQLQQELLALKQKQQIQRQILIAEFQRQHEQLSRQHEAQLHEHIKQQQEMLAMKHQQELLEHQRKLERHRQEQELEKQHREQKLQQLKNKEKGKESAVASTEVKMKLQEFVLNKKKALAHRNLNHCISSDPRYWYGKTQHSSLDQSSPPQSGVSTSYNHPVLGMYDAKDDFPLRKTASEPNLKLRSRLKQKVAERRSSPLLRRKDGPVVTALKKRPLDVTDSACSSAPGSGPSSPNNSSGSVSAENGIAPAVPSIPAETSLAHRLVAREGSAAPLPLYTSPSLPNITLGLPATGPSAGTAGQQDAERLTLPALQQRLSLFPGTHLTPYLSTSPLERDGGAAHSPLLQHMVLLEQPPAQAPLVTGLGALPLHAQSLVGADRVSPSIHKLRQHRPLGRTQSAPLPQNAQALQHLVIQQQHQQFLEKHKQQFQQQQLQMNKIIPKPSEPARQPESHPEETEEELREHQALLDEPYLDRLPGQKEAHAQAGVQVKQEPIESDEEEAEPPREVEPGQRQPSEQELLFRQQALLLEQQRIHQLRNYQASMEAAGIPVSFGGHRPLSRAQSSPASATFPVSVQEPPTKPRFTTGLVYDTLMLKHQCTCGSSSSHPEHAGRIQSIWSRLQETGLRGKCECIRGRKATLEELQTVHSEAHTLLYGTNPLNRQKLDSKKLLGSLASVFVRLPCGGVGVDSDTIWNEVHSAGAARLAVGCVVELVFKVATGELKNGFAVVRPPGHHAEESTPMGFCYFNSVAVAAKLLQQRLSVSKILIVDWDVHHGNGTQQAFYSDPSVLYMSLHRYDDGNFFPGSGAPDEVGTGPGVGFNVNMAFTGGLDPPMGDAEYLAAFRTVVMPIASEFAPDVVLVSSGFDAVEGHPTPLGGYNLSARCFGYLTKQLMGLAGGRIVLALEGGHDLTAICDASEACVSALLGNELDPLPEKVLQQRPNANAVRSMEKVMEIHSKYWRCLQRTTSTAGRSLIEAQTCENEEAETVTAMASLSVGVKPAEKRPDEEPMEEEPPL

[7] = Toxicity in ip dosed mouse assessed as maximum tolerated dose administered daily for 2 weeks; assay type: organism-based; details: in vivo
How it was run: (§2)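 Preliminary tolerability study in mice, with intraperitoneal dosing once daily for 2 weeks. The maximum tolerated dose was defined as the dose giving no mortality and body weight loss below 5%.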

Histone deacetylase 3 = Histone deacetylase 3 (Homo sapiens, UniProt O15379); assay: Inhibition of C-terminal FLAG tagged HDAC3
Chain of Histone deacetylase 3 (O15379 whole entry): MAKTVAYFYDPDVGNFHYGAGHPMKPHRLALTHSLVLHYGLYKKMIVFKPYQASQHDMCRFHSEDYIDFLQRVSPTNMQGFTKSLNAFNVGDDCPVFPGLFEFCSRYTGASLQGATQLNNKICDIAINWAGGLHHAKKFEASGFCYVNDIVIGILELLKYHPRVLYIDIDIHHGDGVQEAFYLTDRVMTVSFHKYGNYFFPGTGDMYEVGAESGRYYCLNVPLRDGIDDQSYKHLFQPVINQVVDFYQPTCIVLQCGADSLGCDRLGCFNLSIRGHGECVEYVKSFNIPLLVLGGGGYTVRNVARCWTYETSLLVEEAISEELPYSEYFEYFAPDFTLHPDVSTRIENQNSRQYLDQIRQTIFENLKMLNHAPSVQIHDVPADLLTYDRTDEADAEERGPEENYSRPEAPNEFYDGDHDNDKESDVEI

Mus musculus [8] = assay: Toxicity in mouse assessed as body weight loss at 100 mg/kg, ip administered daily for 2 weeks; assay type: organism-based; parameters: dose 100 mg/kg, route intraperitoneal; details: in vivo, 336 h
How it was run: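 Preliminary MTD study in mice. Intraperitoneal dosing once daily for 2 weeks, tracking mortality and body weight loss. Tolerated dose defined as no mortality and body weight loss below 5%.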

Histone deacetylase 2 = Histone deacetylase 2 (Homo sapiens, UniProt Q92769); assay: Inhibition of C-terminal FLAG tagged HDAC2
Chain of Histone deacetylase 2 (Q92769 whole entry): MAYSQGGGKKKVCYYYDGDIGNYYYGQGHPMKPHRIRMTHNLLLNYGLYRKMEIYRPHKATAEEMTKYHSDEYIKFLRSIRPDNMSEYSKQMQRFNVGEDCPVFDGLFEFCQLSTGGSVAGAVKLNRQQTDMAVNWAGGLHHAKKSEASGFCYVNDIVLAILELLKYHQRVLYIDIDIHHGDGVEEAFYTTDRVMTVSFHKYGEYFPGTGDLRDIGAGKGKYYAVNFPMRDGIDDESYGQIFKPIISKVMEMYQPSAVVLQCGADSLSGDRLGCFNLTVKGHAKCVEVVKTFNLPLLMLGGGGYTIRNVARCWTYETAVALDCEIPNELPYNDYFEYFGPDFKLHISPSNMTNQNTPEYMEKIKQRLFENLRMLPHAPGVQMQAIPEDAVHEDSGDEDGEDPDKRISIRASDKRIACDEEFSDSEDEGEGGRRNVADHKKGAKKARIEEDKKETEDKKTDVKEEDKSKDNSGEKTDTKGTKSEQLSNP

HCT-116 [9] = assay: Antitumor activity against human HCT116 cells xenografted nude mouse assessed as tumor growth inhibition at 100 mg/kg, ip administered once daily for 18 days relative to control; assay type: functional; details: HCT-116, ip, 432 h, route intraperitoneal, read-out: TGI
How it was run: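 HCT116 human colon carcinoma xenografts in nude mice, 12 per group. Dosed intraperitoneally once daily for 18 days and compared with vehicle-treated animals. Tumor growth followed over time and reported as mean ± SEM.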

Histone deacetylase 8 = target: T2, Histone deacetylase 8 (Homo sapiens, UniProt Q9BY41); assay: Inhibition of His-tagged HDAC8 catalytic domain expressed in Escherichia coli
T2 sequence (Q9BY41 whole entry): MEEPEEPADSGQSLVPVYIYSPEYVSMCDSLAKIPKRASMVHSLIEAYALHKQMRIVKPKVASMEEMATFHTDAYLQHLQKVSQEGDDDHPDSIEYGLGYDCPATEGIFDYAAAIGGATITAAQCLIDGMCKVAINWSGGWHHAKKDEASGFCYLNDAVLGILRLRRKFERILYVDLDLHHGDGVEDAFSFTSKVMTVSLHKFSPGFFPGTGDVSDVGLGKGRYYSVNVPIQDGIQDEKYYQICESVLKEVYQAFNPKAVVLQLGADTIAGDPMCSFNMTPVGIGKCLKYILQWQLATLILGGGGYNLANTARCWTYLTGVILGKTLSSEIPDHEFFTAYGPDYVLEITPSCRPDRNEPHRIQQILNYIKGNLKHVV

Mus musculus [10] = assay: Toxicity against human HCT116 cells xenografted nude mouse assessed as body weight loss at 100 mg/kg, ip administered once daily for 18 days; assay type: organism-based, HCT-116; parameters: dose 100 mg/kg, route intraperitoneal; details: in vivo, 432 h
Mus musculus [11] = assay: Toxicity in mouse assessed as mortality at 100 mg/kg, ip administered daily for 2 weeks; assay type: organism-based; parameters: dose 100 mg/kg, route intraperitoneal; details: in vivo, 336 h; how it was run: as §2
A549 = assay: Antiproliferative activity against human A549 cells after 72 hrs by celltiter-blue cell viability assay; assay type: functional, cell-based; details: A549, 72 h
Mus musculus [12] = assay: Increase in histone acetylation in human HCT116 cells xenografted nude mouse at 100 mg/kg, ip measured for 24 hrs; assay type: functional, organism-based; parameters: dose 100 mg/kg; details: HCT-116
How it was run: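 Target engagement in nude mice bearing HCT116 xenografts, 4 per group. Single ip dose of 100 mpk, with vehicle controls. Histone acetylation measured in tumor biopsies at time points after administration and reported as mean ± SEM.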

HCT-116 [13] = assay: Antiproliferative activity against human HCT116 cells after 72 hrs by celltiter-blue cell viability assay; assay type: functional, cell-based; details: HCT-116, 72 h

Chain of Histone deacetylase 1 (Q13547 whole entry): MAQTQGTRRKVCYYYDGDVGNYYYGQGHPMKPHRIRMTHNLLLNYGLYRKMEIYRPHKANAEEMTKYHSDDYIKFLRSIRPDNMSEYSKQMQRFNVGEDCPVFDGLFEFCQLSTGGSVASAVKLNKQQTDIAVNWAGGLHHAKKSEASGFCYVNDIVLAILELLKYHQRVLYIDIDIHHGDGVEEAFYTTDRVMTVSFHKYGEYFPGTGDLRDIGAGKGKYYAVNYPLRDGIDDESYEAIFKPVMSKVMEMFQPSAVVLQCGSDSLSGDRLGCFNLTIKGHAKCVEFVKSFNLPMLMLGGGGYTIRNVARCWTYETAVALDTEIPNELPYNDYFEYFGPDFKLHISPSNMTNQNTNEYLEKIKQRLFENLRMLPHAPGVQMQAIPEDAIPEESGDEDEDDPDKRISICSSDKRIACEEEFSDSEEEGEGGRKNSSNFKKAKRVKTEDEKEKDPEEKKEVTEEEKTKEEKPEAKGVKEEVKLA

SMILES	IC50 (Histone deacetylase 1)	IC50 (HeLa)	further results
COc1ccc2[nH]c(C)c(CC(=O)N[C@@H](CCCCCC(=O)Nc3ccccc3N)c3ncc(-c4ccc5ccccc5c4)[nH]3)c2c1	110 nM	1.34 µM	
CN(C)S(=O)(=O)N[C@@H](CCCCCC(=O)O)c1ncc(-c2ccc3ccccc3c2)[nH]1	220 nM	26.4 µM	
O=C(CCCCCCC(=O)Nc1ccccc1)NO [VORINOSTAT]			Activity (Mus musculus [1]): < 5%
O=C(O)CCCCC[C@H](NS(=O)(=O)c1ccccc1[N+](=O)[O-])c1ncc(-c2ccc3ccccc3c2)[nH]1	19 nM	6.86 µM	
CN1CCC(C(=O)N[C@@H](CCCCCC(=O)O)c2ncc(-c3ccc4ccccc4c3)[nH]2)CC1	35 nM	35 µM	
O=C(O)CCCCC[C@H](NC(=O)c1cncs1)c1ncc(-c2ccc3ccccc3c2)[nH]1	23 nM	5.8 µM	
CN1CC[C@@H](C(=O)N[C@@H](CCCCCC(=O)O)c2ncc(-c3ccc4ccccc4c3)[nH]2)C1	73 nM	> 25 µM	
CN1CC[C@H](C(=O)N[C@@H](CCCCCC(=O)O)c2ncc(-c3ccc4ccccc4c3)[nH]2)C1	40 nM	> 25 µM	
COc1ccc2[nH]c(C)c(CC(=O)N[C@@H](CCCCCC(N)=O)c3ncc(-c4ccc5ccccc5c4)[nH]3)c2c1		0.44 µM	IC50 [6]: 120 nM; IC50 (Histone deacetylase 4): > 10 µM; MTD at 336 h [7]: 100 mg/kg; IC50 (Histone deacetylase 3): 250 nM; Activity (Mus musculus [8]): < 5%; IC50 (Histone deacetylase 2): 160 nM; inhibition in vivo at 100 mg/kg (HCT-116 [9]): 29%; IC50 (Histone deacetylase 8): > 5 µM; Activity (Mus musculus [10]): < 5%; Activity (Mus musculus [11]): Non-toxic; IC50 (A549): 3.56 µM; Activity (Mus musculus [12]): Active; IC50 (HCT-116 [13]): 860 nM
COc1ccc2[nH]c(C)c(CC(=O)N[C@@H](CCCCCC(C)=O)c3ncc(-c4ccccc4)[nH]3)c2c1	27 nM		
CCC(=O)CCCCC[C@@H]1NC(=O)[C@H]2CCCCN2C(=O)[C@H]([C@@H](C)CC)NC(=O)[C@H](Cc2cn(OC)c3ccccc23)NC1=O [APICIDIN]		0.29 µM	

Continued, in another order:

IC50 (Histone deacetylase 1)	IC50 (HeLa)	SMILES	further results
480 nM	12 µM	COc1ccc2[nH]c(C)c(CC(=O)N[C@@H](CCCCCC(=O)NC(C)C)c3ncc(-c4ccc5ccccc5c4)[nH]3)c2c1	
350 nM	4.7 µM	COc1ccc2[nH]c(C)c(CC(=O)N[C@@H](CCCCCC(=O)Nc3nncs3)c3ncc(-c4ccc5ccccc5c4)[nH]3)c2c1	
120 nM	1.7 µM	CNC(=O)CCCCC[C@H](NC(=O)Cc1c(C)[nH]c2ccc(OC)cc12)c1ncc(-c2ccc3ccccc3c2)[nH]1	
66 nM	2.7 µM	CCNC(=O)CCCCC[C@H](NC(=O)Cc1c(C)[nH]c2ccc(OC)cc12)c1ncc(-c2ccc3ccccc3c2)[nH]1	
3 nM	0.18 µM	COc1ccc2[nH]c(C)c(CC(=O)N[C@@H](CCCCCC(=O)NO)c3ncc(-c4ccc5ccccc5c4)[nH]3)c2c1	
47 nM	8 µM	COc1ccc2[nH]c(C)c(CC(=O)N[C@@H](CCCCCC(=O)NS(C)(=O)=O)c3ncc(-c4ccc5ccccc5c4)[nH]3)c2c1	
1000 nM	6.8 µM	COc1ccc2[nH]c(C)c(CC(=O)N[C@@H](CCCCCC(=O)NCc3ccccc3)c3ncc(-c4ccc5ccccc5c4)[nH]3)c2c1	
170 nM	3.8 µM	COc1ccc2[nH]c(C)c(CC(=O)N[C@@H](CCCCCC(=O)N(C)C)c3ncc(-c4ccc5ccccc5c4)[nH]3)c2c1	
27 nM	0.2 µM	CCC(=O)CCCCC[C@H](NC(=O)Cc1c(C)[nH]c2ccc(OC)cc12)c1ncc(-c2ccc3ccccc3c2)[nH]1	
94 nM	33.5 µM	COc1ccc2[nH]c(C)c(CC(=O)N[C@@H](CCCCCC(=O)NS(=O)(=O)C(F)(F)F)c3ncc(-c4ccc5ccccc5c4)[nH]3)c2c1	
200 nM	5.9 µM	COc1ccc2[nH]c(C)c(CC(=O)N[C@@H](CCCCCC(=O)Nc3ccccc3)c3ncc(-c4ccc5ccccc5c4)[nH]3)c2c1	
28 nM	0.39 µM	COc1ccc2[nH]c(C)c(CC(=O)N[C@@H](CCCCCC(=O)O)c3ncc(-c4ccc5ccccc5c4)[nH]3)c2c1	microsomal CLint [2]: 24 µL/min/mg; microsomal CLint [3]: 3 µL/min/mg; microsomal CLint [4]: 177 µL/min/mg; microsomal CLint [5]: 9 µL/min/mg
34 nM	0.66 µM	CONC(=O)CCCCC[C@H](NC(=O)Cc1c(C)[nH]c2ccc(OC)cc12)c1ncc(-c2ccc3ccccc3c2)[nH]1	
